The target in assay [1] is GABA-A receptor; anion channel. Description: Inhibition of [3H]-diazepam binding to GABA-A benzodiazepine receptor of rat cerebral cortical membranes. In kind it is cell membranes, Membrane.
The subject of assay [2] is Mus musculus. Description: Antagonism of Diazepam (2.5 mg/kg) anticonvulsant effect in mice treated with (pentylenetetrazole) PTZ (80 mg/kg). The class given is functional. An outline of the steps:
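Adult male NIH-colony mice (20-25 g), groups of 10, got graded ip doses of test agent or vehicle (0.1 mL). Diazepam 2.5 mg/kg ip followed 15 min later, then PTZ 80 mg/kg 15 min after that. Score: tonic-clonic convulsions. ED50 = dose that blocks diazepam's anticonvulsant effect in 50% of mice.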

Assay [3] relates to Mus musculus. Description: Convulsant effect in mice treated with subconvulsant (pentylenetetrazole) PTZ (40 mg/kg), ineffective at 30 mg/kg. In kind it is functional, organism-based. More on the design: dose 30 mg/kg.
In assay [4] the test system is Mus musculus. Description: Convulsant effect in mice treated with subconvulsant (pentylenetetrazole) PTZ (40 mg/kg). In kind it is functional.
Assay [5] deals with Mus musculus. Description: Protection of mice against maximal electroshock (MES)-induced convulsions after administration of 38 mg/kg. The class given is functional.
The species entered for assay [6] is Mus musculus. Description: In vitro ability to induce convulsions in mice.

The record followed here is ChEMBL document CHEMBL1123688, “Synthesis of 7,12-dihydropyrido[3,4-b:5,4-b']diindoles. A novel class of rigid, planar benzodiazepine receptor ligands” (J Med Chem, 1987).

pIC50: −log10 of the molar value. Activity calls are given as the source filed them. The calls are words filed in the database; no cut-off is given here.

Consider `Clc1cccc2[nH]c3c4c5ccccc5nc-4c[nH]c3c12`, for which the pIC50 in assay [1] was 6.15.

The compound `Fc1ccc2[nH]c3c4c5ccccc5nc-4c[nH]c3c2c1` returned an ED50 in the assay on Mus musculus [2] of 24 mg/kg. The same compound showed a negative logarithm of the IC50 (pIC50) in assay [1] of 7.80. Besides, the ED50 entry in the assay on Mus musculus [3] was “inactive”.

Regarding `Fc1ccc2c(c1)[nH]c1c3c4ccccc4nc-3c[nH]c12`, the pIC50 in assay [1] is 8.15.

`Clc1ccc2[nH]c3c4c5ccccc5nc-4c[nH]c3c2c1` showed a pIC50 in assay [1] of 5.67.

Regarding `c1ccc2c(c1)[nH]c1c2ncc2[nH]c3ccccc3c21`, the median effective dose (ED50) in the assay on Mus musculus [4] was 15.1 mg/kg; in the assay on Mus musculus [2], 21.3 mg/kg. The same compound showed a pIC50 in assay [1] of 8.40.

On to `Clc1ccc2c(c1)[nH]c1c2ncc2[nH]c3ccccc3c21`, for which it took a dose of 2.5 mg/kg to reach the 50% effect level in the assay with Mus musculus [2] (ED50). In addition, the negative-log IC50 (pIC50) in assay [1] was 8.00. Further, the ED50 entry in the assay with Mus musculus [3] was “inactive”.

Take `COc1ccc2c(c1)[nH]c1c2ncc2[nH]c3ccccc3c21`: the results for the 50% effective dose (ED50) in the assay with Mus musculus [4] and in the assay on Mus musculus [2] were 7 mg/kg and 3.9 mg/kg, respectively. Moreover, the negative-log IC50 (pIC50) in assay [1] was 8.10.

As to `Clc1cccc2c1[nH]c1c3c4ccccc4nc-3c[nH]c12`, in assay [1], the pIC50 is 7.10.

The compound `CN1C(=O)CN=C(c2ccccc2)c2cc(Cl)ccc21` [DIAZEPAM] gave a Survivors in the assay on Mus musculus [5] of 100%. The compound further had an ED50 in the assay filed under Mus musculus [6] of 3.4 mg/kg.

In assay [1], `Fc1cccc2c1[nH]c1c3c4ccccc4nc-3c[nH]c12` had a pIC50 of 7.92.

On to `COc1ccc2[nH]c3c4c5ccccc5nc-4c[nH]c3c2c1`, for which the pIC50 in assay [1] was 6.05.
